Compound activity: PubChem BioAssay, several laboratories
Hits are enriched below; roughly 1.8% of the tested compounds scored in any of these assays.
PLK1 inh – blocks human PLK1 kinase activity | recombinant PLK1 kinase, TR-FRET peptide phosphorylation | inhibition, % at 10 µM | 97,000 tested, 0.53% active | AID 619;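 active = inhibition of 50% or more in the single-concentration screen; inactive = inhibition below 50%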;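 note: 0% = DMSO max control and 100% = H-89 dihydrochloride min control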
PTPN22 act – LYP (human) phosphatase activation; AID 697; activation, % at 2 µM; recombinant LYP, DiFMUP fluorescence; 0 = plate median, 100 = signal doubled; Q9Y2R2; 96,000 tested, 0.11% active;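 active = activation at 2 µM above a set limit, the mean plus 5 SD, cut at about 37% in these data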
Rev-RRE block – HIV Rev-RRE protein-RNA interaction inhibition; Rev peptide-RRE RNA binding, FRET; inhibition, % at 8 µM; 97,000 tested, 0.79% active; AID 704;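 active = inhibition above the screen-wide mean plus 3 SD, cut at about 35% in these data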;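 note: 0% = median DMSO wells and 100% = median Neomycin B control wells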
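Material: labelled RRE RNA duplex and labelled Rev peptide / Buffer or medium: HEPES pH 7.5 salt buffer with EDTA / Compound dosing: single point, 8 µM final nominal compound concentration / Benchmarks: DMSO low control, neomycin B high control / Timing: 5 min preincubation and 15 min binding, 25 °C / Technique: FRET fluorescence readout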
PLK1 PBD inh – blocks phosphopeptide binding to human Plk1 polo box domain; P53350; Plk1 PBD phosphopeptide binding, fluorescence polarization; inhibition, %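 (tested at about 20 µM)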; AID 693; 97,000 tested, 0.13% active; in the data active = inhibition above about 34%, passing the limit was not always enough
PTPN22 inh 2 – LYP (human) phosphatase inhibition; 96,000 tested, 0.21% active; Q9Y2R2; recombinant LYP catalytic domain, DiFMUP fluorescence; inhibition, % at 2 µM;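 active = inhibition at 2 µM at or above a set limit, the screen mean plus 3 SD, cut at about 24% in these data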;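 note: 0% = DMSO with enzyme and 100% = enzyme fully blocked by orthovanadate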
EphB4 ephrin blk – antagonists of human EphB4-ephrin-B2 interaction; P54760; EphB4 LBD / TNYL-RAW-Alexa532 peptide, fluorescence polarization; inhibition, % at 7 µM; 97,000 tested, 0.15% active; AID 720;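 active = inhibition above the screen-wide mean inhibition plus 3 SD, cut at about 15% in these data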;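 note: 0% = DMSO wells and 100% = excess unlabeled TNYL-RAW peptide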
Target sequence (P54760 whole entry, looked up, the tested form may be a part): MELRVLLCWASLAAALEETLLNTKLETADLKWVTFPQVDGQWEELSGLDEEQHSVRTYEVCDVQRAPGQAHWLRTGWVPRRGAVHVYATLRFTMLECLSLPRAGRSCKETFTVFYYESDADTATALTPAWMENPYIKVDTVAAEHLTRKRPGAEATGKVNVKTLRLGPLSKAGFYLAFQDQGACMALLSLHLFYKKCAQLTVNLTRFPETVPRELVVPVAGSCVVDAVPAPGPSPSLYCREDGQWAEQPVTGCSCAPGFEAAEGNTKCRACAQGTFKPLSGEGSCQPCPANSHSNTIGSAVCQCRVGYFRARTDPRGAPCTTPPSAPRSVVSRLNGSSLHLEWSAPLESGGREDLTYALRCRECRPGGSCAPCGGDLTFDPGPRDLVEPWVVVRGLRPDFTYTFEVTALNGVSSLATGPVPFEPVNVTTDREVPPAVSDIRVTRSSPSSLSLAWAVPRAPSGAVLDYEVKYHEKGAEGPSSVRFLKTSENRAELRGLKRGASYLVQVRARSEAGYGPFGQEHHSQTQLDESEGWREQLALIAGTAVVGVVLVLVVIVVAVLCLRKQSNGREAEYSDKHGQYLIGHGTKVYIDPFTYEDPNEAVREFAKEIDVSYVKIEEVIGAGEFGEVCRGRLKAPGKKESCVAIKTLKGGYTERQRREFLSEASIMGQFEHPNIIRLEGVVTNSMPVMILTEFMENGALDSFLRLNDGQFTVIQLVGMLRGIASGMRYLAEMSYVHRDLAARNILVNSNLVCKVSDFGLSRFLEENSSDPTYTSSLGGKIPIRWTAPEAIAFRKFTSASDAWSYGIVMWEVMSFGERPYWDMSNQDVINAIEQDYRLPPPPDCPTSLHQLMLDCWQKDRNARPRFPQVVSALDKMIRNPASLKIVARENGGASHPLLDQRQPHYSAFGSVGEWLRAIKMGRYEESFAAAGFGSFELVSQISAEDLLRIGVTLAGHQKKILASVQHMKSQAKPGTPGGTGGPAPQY
LYP act confirm – LYP (PTPN22) phosphatase activation confirmation. AID 1031. Recombinant LYP, DIFMUP fluorescence; zero set by plate's median compound well. activation, % at 2 µM. 100 tested, under 10 active. shares compounds with PTPN22 act; call rule not given here
* = called active by the depositor; . = no result shown.

SMILES	PLK1 inh	PTPN22 act	Rev-RRE block	PLK1 PBD inh	PTPN22 inh 2	EphB4 ephrin blk	LYP act confirm
COc1ccccc1C1C=C(c2ccc(Cl)cc2)Nc2nc(NS(C)(=O)=O)nn21 (stereo not drawn)	-18	2	21	-10	1	4	.
CSc1nc(-c2ccccc2)nn1C(=O)c1ccccc1	-3	52*	6	5	-48	-7	-2
CCOC(=O)c1cnn(-c2nc(-c3ccc(F)cc3)cs2)c1C(F)(F)F	-17	40*	17	15	-34	-7	-3
CCOCc1nnc(NC(=O)CSCc2ccccc2)s1	-6	42*	2	-5	-41	-6	-1
COc1cc(OC)c(C2N(C)c3ccccc3N2C)cc1OC	-8	39*	3	2	-42	-2	6
CC(C)(C)NC(=O)C1CCN(C(=O)c2ccc(Br)cc2)CC1	-12	-11	3	-2	11	3	.
CCC(=O)c1ccc(N2CCN(C(=O)Cc3ccccc3)CC2)c(F)c1	-17	41*	6	3	-41	-4	4
CC(C)CNC(=S)NNC(=O)c1csc2ccccc12	48	37*	-1	29	-43	0	3
COc1ccc(S(=O)(=O)NNC(=O)c2csc(-n3nc(C)cc3C(F)(F)F)n2)cc1	-3	8	11	-8	-11	-3	.
Cc1ccccc1C(=O)NC(=S)NCC1CCCO1 (stereo not drawn)	-11	39*	-2	44	-35	3	1
CC1(C)C(=O)N(OCc2ccccc2)C(C)(C)C(=O)N1OCc1ccccc1	-16	-4	2	5	5	0	.
Cc1cc(N2CCOCC2)nc2ccc(NC(=O)CCC(=O)N3CCCCC3)cc12	-2	38*	3	-10	-42	1	-1
CN(C)CCNc1ncnc2c1sc1nc(N3CCOCC3)c3c(c12)CC(C)(C)SC3	-9	49*	8	-20	-54	2	7
CCOC(=O)Cc1csc(NC(=O)c2csc(C)c2)n1	-11	-3	0	2	0	5	.
CCOC(=O)C1CCN(Cc2coc3c(Cl)cc(Cl)cc3c2=O)CC1	-13	39*	3	3	-39	2	-1
CN(C)c1ccc(-c2nc3ccccc3n2C)cc1	-7	20	0	-5	-20	-4	.
COc1ccccc1C1C=C(c2ccc(Cl)cc2)Nc2nc(N3C(=O)CCC3=O)nn21 (stereo not drawn)	4	2	25	11	-4	-1	.
CCn1c(SCC(=O)N2CCCCC2C)nnc1-c1ccc(S(=O)(=O)N2CCN(C)CC2)cc1 (stereo not drawn)	-6	-1	8	-28	2	5	.
Cc1ccc(-c2nc(CCN3C(=O)c4ccccc4C3=O)cs2)cc1	-15	48*	10	6	-44	5	5
CCn1c(-c2ccc3ncccc3c2)n[nH]c1=S	-4	42*	3	2	-39	-2	3
CCOC(=O)C1=C(CSc2nc(CC)c(C)cc2C#N)OC(N)=C(C#N)C1c1ccccc1 (stereo not drawn)	-8	2	18	21	-2	-6	.
Cn1c(C(=O)NCc2cccs2)cc2c(=O)n(C)c3ccccc3c21	-22	15	-2	-18	-18	-10	.
CC1=C(CC(=O)c2ccc(Cl)cc2)C(=O)c2ccccc2C1=O	-4	5	18	-32	-2	1	.
CC1(C)CC(=O)C(C=NCC2CCN(C(=O)Nc3ccc(Cl)c(Cl)c3)CC2)=C(O)C1	2	8	8	-9	-4	1	.
O=C(Nc1ccc2c(c1)OCCO2)C1CCCN(S(=O)(=O)c2cccc3nsnc23)C1 (stereo not drawn)	-14	42*	7	1	-47	-1	-5
SMILES	PLK1 inh	PTPN22 act	Rev-RRE block	PLK1 PBD inh	PTPN22 inh 2	EphB4 ephrin blk	LYP act confirm
Cc1ccc(/C=C2\SC(=S)N(Cc3ccccc3)C2=O)o1	-19	-6	5	15	10	4	.
COc1ccccc1NC(=O)CN1CCN(C(=O)c2ccco2)CC1	-11	37*	-2	0	-38	-3	0
CCOC(=O)c1cnn(-c2nc(-c3ccccc3)cs2)c1C(F)(F)F	-19	-6	24	20	8	-1	.
Cc1cccc(NC(=O)c2ccc3ccccc3n2)c1C	-7	5	19	-13	-3	3	.
CC1(C)CC(=O)C2=C(C1)N(Cc1ccco1)C(=O)C2(O)C(F)(F)F (stereo not drawn)	-3	37*	-4	-5	-41	-9	3
COc1cc(OC)cc(-c2cc3nc(C)c(CCC(=O)O)c(=O)n3[nH]2)c1	7	49*	1	36	-53	-3	-2
CCOC(=O)CSc1cc(=O)n(CC)c2ccccc12	-8	64*	3	-17	-58	-4	10
COc1ccc(-n2cnc3cc(NCc4ccccn4)ccc32)cc1	-11	42*	-1	0	-38	0	-4
O=C(Nc1ccc2c(c1)C(=O)N(CC1CCCO1)C2=O)c1ccc(Cl)c(Cl)c1 (stereo not drawn)	0	37*	17	-2	-33	1	1
CCOC(=O)C(C)Oc1ccsc1C(=O)OC (stereo not drawn)	-1	4	10	8	0	-1	.
CC1Sc2ccccc2N(CC(=O)N(C(C)C)C(C)C)C1=O (stereo not drawn)	-1	-9	-1	2	11	-3	.
O=c1c2c(nc3cc(-c4cccc(Cl)c4)[nH]n13)CCC2	-9	43*	3	1	-37	9	-5
O=C(NCc1ccco1)Nc1cccs1	-23	37*	1	1	-42	2	5
CN1C(=O)CC(N2CCN(c3ccc(Cl)c(Cl)c3)CC2)C1=O (stereo not drawn)	5	9	-1	-23	-5	2	.
COc1cccc(-n2c(SC)nnc2-c2c[nH]c3ccccc23)c1	-11	-3	10	2	0	-9	.
Cc1ccc(N2CC(C(=O)Nc3nccs3)CC2=O)cc1Cl (stereo not drawn)	11	0	11	-26	-1	9	.
O=C(Nc1ccccc1)N(Cc1ccccc1)CC(O)C(F)(F)F (stereo not drawn)	-19	50*	-1	-8	-45	3	9
CC(=O)Nc1ccc(S(=O)(=O)N2CCSC2c2ccc(Cl)cc2)cc1 (stereo not drawn)	-18	38*	14	-4	-40	-1	5
O=C(CSc1ncc(-c2ccccc2)n1C1CCCC1)N1CCc2ccccc21	-23	2	7	-17	-4	1	.
CCCCCCC1CC(CSc2ncn[nH]2)OC1=O (stereo not drawn)	-9	1	5	-16	-1	-2	.
COC(=O)c1ccc2c(=O)sc(N3CCC(C(N)=O)CC3)nc2c1	-2	39*	17	-3	-40	-1	0
